The source made the active and inactive calls. The rule behind the calls is not given here.
Columns and labels:
[1] = Selectivity index, ratio of CC50 for human H9 cells to EC50 for HIV1 3B; format: toxicity, cell-based
Outline: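 SI = CC50/EC50 in H9 cells. Toxicity by XTT on mock-infected H9 cultures set up identically to the HIV-1 IIIB infection wells (same drug concentrations, media changes days 1 and 4, 6-day culture).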

[2] = test system: Human immunodeficiency virus 1; assay: Antiviral activity against HIV1 3B infected in human H9 cells assessed as inhibition of viral replication after 6 days by p24 antigen based assay; format: functional, organism-based
Outline: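 H9 cells (3 × 10⁵ cells/mL) infected with HIV-1 IIIB, 125 TCID₅₀ per well, with drug diluted from 10 mg/mL DMSO master stocks; screening at 100, 20, 4, 0.8 µg/mL, with further dilutions for actives. Media replaced on days 1 and 4; supernatant p24 antigen capture on day 6. Run alongside AZT control; averages of three independent assays.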

H9 = assay: Cytotoxicity against human H9 cells after 6 days by XTT assay; format: cell-based; conditions: h9, 144 h
Outline: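 Mock-infected H9 human T cells (3 × 10⁵ cells/mL in RPMI 1640 with 10% fetal calf serum and L-glutamine, 37 °C, 5% CO₂) exposed to samples diluted from 10 mg/mL DMSO master stocks (screening at 100, 20, 4, 0.8 µg/mL). Media replaced on days 1 and 4, assay ended day 6. Viability by XTT, 50% cytotoxic concentration taken. Mean of three independent assays.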

[3] = biological target: Human immunodeficiency virus type 1 reverse transcriptase (Human immunodeficiency virus 1) (UniProt Q72547); assay: Inhibition of HIV1 DH012 reverse transcriptase
Outline: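 Reverse transcriptase activity of primary isolate HIV-1 DH012 measured with a colorimetric HIV-1 RT kit following the manufacturer's protocol, in the presence of various compound concentrations. The kit reads RNA-dependent DNA polymerase activity.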

[4] = test system: Human immunodeficiency virus 1; assay: Resistant fold, ratio of EC50 for HIV1 with reverse transcriptase A17 (K103N, Y181C) mutant to EC50 for wild type HIV1 3B; format: functional
[5] = test system: Human immunodeficiency virus 1; assay: Antiviral activity against HIV1 with reverse transcriptase 6005MR mutant infected in human MT2 cells assessed as inhibition of p24 antigen production after 4 days by ELISA; format: functional, organism-based; conditions: Human immunodeficiency virus 1, MT2, 96 h
Outline: (§1)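 Drug-resistant HIV-1 strains (Panacos) at MOI 0.001 TCID₅₀/cell, mixed with compound dilutions in RPMI 1640/10% FBS and cells at 6×10⁵ cells/mL, 37 °C. Compound-containing fresh medium added on day 2; supernatant p24 ELISA on day 4. Averages of three independent assays.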

[6] = test system: Human immunodeficiency virus 1; assay: Antiviral activity against HIV1 with reverse transcriptase A17 (K103N, Y181C) mutant infected in human MT2 cells assessed as inhibition of p24 antigen production after 4 days by ELISA; format: functional, organism-based; conditions: Human immunodeficiency virus 1, MT2, 96 h; outline: as §1
[7] = test system: Human immunodeficiency virus 1; assay: Antiviral activity against wild type HIV1 3B infected in human MT2 cells assessed as inhibition of p24 antigen production after 4 days by ELISA; format: functional, organism-based; conditions: Human immunodeficiency virus 1, 3B, MT2, 96 h
Outline: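 1 × 10⁴ MT-2 cells infected with HIV-1 IIIB (100 TCID₅₀) in RPMI 1640/10% FBS with graded compound overnight, then compound-free medium. Day-4 supernatants lysed in Triton X-100 and p24 measured by sandwich ELISA (HIVIG capture, anti-p24 mAb, TMB, A450) against a recombinant p24 standard curve. Triplicates; EC50 from percent inhibition via median-effect analysis.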

[8] = test system: Human immunodeficiency virus 1; assay: Antiviral activity against HIV1 with reverse transcriptase Y181C mutant infected in human MT2 cells assessed as inhibition of p24 antigen production after 4 days by ELISA; format: functional, organism-based; conditions: Human immunodeficiency virus 1, MT2, 96 h; outline: as §1
[9] = test system: Human immunodeficiency virus 1; assay: Antiviral activity against HIV1 with reverse transcriptase 8605MR mutant infected in human MT2 cells assessed as inhibition of p24 antigen production after 4 days by ELISA; format: functional, organism-based; conditions: Human immunodeficiency virus 1, MT2, 96 h; outline: as §1
[10] = Human immunodeficiency virus 1, 3B, H9, 144 h, read-out: EC50

Row | SMILES | Ratio CC50/EC50 [1] | EC50 [2, 10] [nM] | CC50 (H9) [µM] | other results
1 | Cc1cc(C#N)cc(C)c1Oc1ccc(N)c(Nc2ccc(C#N)cc2)c1 | 711 | 70 | 49.8 | 
2 | Cc1cc(C#N)cc(C)c1Oc1cc(Nc2ccc(C#N)cc2)c([N+](=O)[O-])cc1[N+](=O)[O-] | > 14 | 4190 | > 58.3 | 
3 | Cc1cc(C)c(Oc2ccc(N)c(Nc3ccc(C#N)cc3)c2)c(C)c1 | 699 | 73 | 51 | 
4 | Cc1cc(Br)cc(C)c1Oc1cc(Nc2ccc(Cl)cc2)c([N+](=O)[O-])cc1[N+](=O)[O-] |  |  |  | EC50 ([2]; h9): Not Active
5 | Cc1cccc(C)c1Oc1cc(Nc2ccc(C#N)cc2)c([N+](=O)[O-])cc1[N+](=O)[O-] | > 113 | 545 | > 61.9 | 
6 | Cc1cc(C#N)cc(C)c1Oc1ccc([N+](=O)[O-])c(Nc2ccc(C#N)cc2)c1 | > 313 | 208 | > 65.1 | 
7 | COc1ccc(Nc2cc(Oc3c(C)cc(C)cc3C)c([N+](=O)[O-])cc2[N+](=O)[O-])cc1 | > 20 | 2990 | > 59.1 | 
8 | Cc1cc(C#N)cc(C)c1Oc1cc(Nc2ccc(C#N)cc2)c(N)cc1[N+](=O)[O-] | 20887 | 3 | 62.7 | Activity [3]: Active; Ratio EC50 [4]: 18.9; EC50 [5]: 5 nM; EC50 [6]: 231 nM; EC50 [7]: 5 nM; EC50 [8]: 504 nM; EC50 [9]: 5 nM
9 | Cc1cc(Br)cc(C)c1Oc1cc(Nc2ccc(C#N)cc2)c([N+](=O)[O-])cc1[N+](=O)[O-] | > 301 | 172 | > 51.8 | 
10 | Cc1cc(C)c(Oc2cc(Nc3ccc(C#N)cc3)c([N+](=O)[O-])cc2[N+](=O)[O-])c(C)c1 | > 214 | 280 | > 59.8 | 
11 | Cc1cccc(C)c1Oc1ccc([N+](=O)[O-])c(Nc2ccc(C#N)cc2)c1 | 22 | 3150 | 69.6 | 
12 | Cc1cc(C=O)cc(C)c1Oc1ccc([N+](=O)[O-])c(Nc2ccc(C#N)cc2)c1 | 6 | 2190 | 14.2 | 
13 | COc1ccc(Nc2cc(Oc3c(C)cc(Br)cc3C)c([N+](=O)[O-])cc2[N+](=O)[O-])cc1 | 14 | 3630 | 51.2 | 
14 | Cc1cc(Br)cc(C)c1Oc1cc(Nc2ccc([N+](=O)[O-])cc2)c([N+](=O)[O-])cc1[N+](=O)[O-] | > 1 | > 49700 | > 49.7 | 
15 | Cc1cc(C)c(Oc2ccc([N+](=O)[O-])c(Nc3ccc(C#N)cc3)c2)c(C)c1 | > 1000 | 67 | > 67 | 
16 | Cc1cccc(C)c1Oc1cc(Nc2ccc(C#N)cc2)c(N)cc1N | 16 | 3230 | 53.2 | 
17 | COc1ccc(Nc2cc(Oc3c(C)cccc3C)c([N+](=O)[O-])cc2[N+](=O)[O-])cc1 | > 16 | 3840 | > 61.1 | 
18 | Cc1cc(Br)cc(C)c1Oc1ccc([N+](=O)[O-])c(Nc2ccc(C#N)cc2)c1 | > 180 | 317 | > 57.1 | 
19 | Cc1cc(Br)cc(C)c1Oc1ccc(N)c(Nc2ccc(C#N)cc2)c1 | 949 | 47 | 44.6 | 
20 | Cc1cc(C#N)cc(C)c1Oc1nc(Nc2ccc(C#N)cc2)nc(N)c1Br [ETRAVIRINE] |  |  |  | Ratio EC50 [4]: 9.9; EC50 [6]: 575 nM; EC50 [7]: 58 nM
21 | Cc1cc(Br)cc(C)c1Oc1cc(Nc2ccc(C#N)cc2)c(N)cc1N | 238 | 161 | 38.4 | 
22 | Cc1cc(C#N)cc(C)c1Oc1cc(Nc2ccc(C#N)cc2)c(N)cc1N | 1698 | 30 | 51 | Activity [3]: Active; Ratio EC50 [4]: 73.3; EC50 [5]: 33 nM; EC50 [6]: 1240 nM; EC50 [7]: 65 nM; EC50 [8]: 1730 nM; EC50 [9]: 138 nM
23 | Cc1ccc(Nc2cc(Oc3c(C)cc(Br)cc3C)c([N+](=O)[O-])cc2[N+](=O)[O-])cc1 | 12 | 4310 | 53 | 
24 | Cc1cc(C=O)cc(C)c1Oc1cc(Nc2ccc(C#N)cc2)c([N+](=O)[O-])cc1[N+](=O)[O-] | 38 | 1530 | 57.9 | 
25 | Cc1ccnc2c1NC(=O)c1cccnc1N2C1CC1 [NEVIRAPINE] |  |  |  | EC50 [5]: > 3700 nM; EC50 [6]: > 3700 nM; EC50 [7]: 53 nM; EC50 [8]: > 3700 nM; EC50 [9]: > 3700 nM
26 | Cc1cc(C)c(Oc2cc(Nc3ccc(C#N)cc3)c(N)cc2[N+](=O)[O-])c(C)c1 | 520 | 62 | 32.2 | 
27 | Cc1cc(C)c(Oc2cc(Nc3ccc(C#N)cc3)c(N)cc2N)c(C)c1 | 714 | 70 | 50 | 
28 | Cc1cn([C@H]2C[C@H](N=[N+]=[N-])[C@@H](CO)O2)c(=O)[nH]c1=O [ZIDOVUDINE] | 36019 | 52 | 1870 | 
29 | Cc1cc(Br)cc(C)c1Oc1cc(Nc2ccc(C#N)cc2)c(N)cc1[N+](=O)[O-] | 2842 | 16 |  | CC50 (H9; 144 h): 45.5 µM; Ratio EC50 [4]: 20.3; EC50 [5]: 7 nM; EC50 [6]: 254 nM; EC50 [7]: 8 nM; EC50 [8]: 1300 nM; EC50 [9]: 20 nM
30 | Cc1cc(Br)cc(C)c1Oc1cc(Nc2ccc(C#N)cc2)c(N)cc1[N+](=O)[O-].Cl | 3035 |  |  | EC50 ([2]; h9, read-out: EC50): 12 nM
